Compounds with a hit are over-represented: about 1.7% of the library has one in this group of screens.
STEP block: STEP (human) phosphatase inhibition; P54829; recombinant STEP, OMFP fluorogenic substrate, fluorescence; inhibition, % at 20 µM; 360,000 tested, 0.25% active; AID 588621;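 active means inhibition at 20 µM, scaled per plate between control wells, above about 37%, limit read from the data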;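 further: 0% = DMSO with enzyme and substrate and 100% = substrate only without enzyme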
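Measure: Control-normalized % inhibition with plate pattern correction | Test system: STEP phosphatase, cell-free reaction | Medium: pH 6.0 Bis-Tris with DTT and Tween 20 | Technique: Fluorescence, 480/540 nm | Times: Reaction 20 min, ambient temperature | Doses: Single compound dose of 20 µM, 1% DMSO final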
DNMT1 block: blocks human DNA methyltransferase DNMT1 | 360,000 tested, 0.83% active | DNMT1 molecular beacon, Hinp1I cleavage, fluorescence | P26358 | AID 588458 | inhibition (reported as % activation of signal), % at 10 µM; in the data active means inhibition above about 50%
LMPTP block: blocks human LMPTP phosphatase; P24666; recombinant LMPTP-A, OMFP fluorogenic substrate, fluorescence intensity; inhibition, % at 20 µM; 360,000 tested, 0.22% active; AID 651560;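 active means compounds that cut the enzyme signal by at least half of the control window in the single-dose screen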;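 further: plate controls were DMSO wells with enzyme plus substrate for no effect and substrate without enzyme for full effect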
Target sequence (P24666 whole entry, looked up): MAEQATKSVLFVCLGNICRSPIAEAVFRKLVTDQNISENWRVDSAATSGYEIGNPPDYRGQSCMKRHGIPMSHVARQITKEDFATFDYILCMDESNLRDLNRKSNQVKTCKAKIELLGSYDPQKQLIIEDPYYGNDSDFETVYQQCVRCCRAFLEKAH
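Buffer or medium: Bis-Tris pH 6.0, DTT, detergent; Assay system: LMPTP-A enzyme; Quantity: 0.625 nM enzyme; Detection: endpoint fluorescence intensity; Times: 50 min dark incubation at room temperature; Controls: substrate-only low control, DMSO enzyme-plus-substrate high control; Doses: single 20 µM dose; Read-out: percent inhibition versus substrate-only and uninhibited controls; Reagent: 400 µM OMFP.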
Scp-1 inhibitor: inhibitors of human Scp-1 phosphatase; Q9GZU7; Recombinant Scp1, phosphopeptide, malachite green phosphate absorbance; inhibition, % at 20 µM; 340,000 tested, 0.88% active;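 active means inhibition above about 50% at 20 µM, limit read from the data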;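 further: plate controls were DMSO wells with enzyme for no effect and wells lacking enzyme for full effect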
Target sequence (Q9GZU7 76-261 limits assumed): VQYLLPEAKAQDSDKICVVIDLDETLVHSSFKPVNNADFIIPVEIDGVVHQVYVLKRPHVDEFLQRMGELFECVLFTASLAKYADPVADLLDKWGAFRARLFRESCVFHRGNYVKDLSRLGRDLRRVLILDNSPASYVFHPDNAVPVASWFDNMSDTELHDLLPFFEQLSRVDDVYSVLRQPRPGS
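Times: enzyme reaction 45 min at room temperature, colour 5 min, stabilisation 30 min. Material: SCP-1 catalytic fragment, aa 76-261. Medium: Acidic Tris acetate buffer with magnesium and detergent. Signal: colorimetric free-phosphate detection, absorbance 630 nm. Read-out basis: % inhibition of SCP-1 phosphate liberation. Reagent: Phosphorylated 17-residue peptide substrate.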
SUMO1 PPI mod: alters human SUMO1 binding to SIM partners; P63165; SUMO1 binding to a labelled peptide, TR-FRET, 1 h; inhibition, % at 20 µM; 360,000 tested, 0.33% active; AID 602429; in the data active means inhibition above about 37%
Target sequence (P63165 whole entry, looked up): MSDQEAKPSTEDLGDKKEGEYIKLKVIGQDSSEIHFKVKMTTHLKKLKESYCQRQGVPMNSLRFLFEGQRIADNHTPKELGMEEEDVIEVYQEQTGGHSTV
DNMT1 interf DR: counter-screen for DNMT1 inhibitors: spectral interference, dose response. 200 tested, under 10 active. AID 602382. IC50, µM. shares compounds with DNMT1 block. molecular beacon fluorescence; call rule not given here
DNMT1 confirm: confirmation of human DNMT1 inhibitors; shares compounds with DNMT1 block; DNMT1 molecular beacon HinP1I cleavage, fluorescence; inhibition, % at 10 µM; 2,300 tested, 8% active; AID 602385;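 active means average inhibition of at least 30% in the single-concentration confirmation test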
DNMT1 interf: shows spectral interference in the DNMT1 beacon assay | shares compounds with DNMT1 block | 2,300 tested, 1% active | AID 602387 | activation (fluorescence interference), % at 10 µM | DNMT1 molecular beacon spectral interference counterscreen, fluorescence 485/520;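 active means activation of at least 30% at 10 µM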;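 further: DNMT1 catalytic domain with a HinP1I cleavage step and a FAM/dabcyl DNA beacon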
An asterisk follows results filed as active; . = no result shown.

SMILES | STEP block | DNMT1 block | LMPTP block | Scp-1 inhibitor | SUMO1 PPI mod | DNMT1 confirm | DNMT1 interf | others
CCN(C(=O)COC(=O)c1nccnc1N)c1cccc2ccccc12 | -3 | 61* | -1 | -12 | -17 | 3 | 3
COc1ccc(-c2csc(NC(=O)C3CCN(c4ncnc5sc(C)c(C)c45)CC3)n2)cc1OC | -2 | -8 | 4 | 8 | 10 | . | .
CCc1cc2c(=O)c(-c3cnn(-c4ccccc4)c3)c(C)oc2cc1OCC(=O)Nc1cccc(C)c1 | 2 | 61* | 0 | -7 | 0 | 2 | -4
CCOC(=O)c1[nH]c2c(c1C)C(=O)CC(c1ccco1)C2 (stereo unspecified) | 0 | 51* | 37 | 64* | 13 | 7 | 6
N#Cc1cn(-c2ccccc2)nc1-c1cc2ccccc2oc1=O | 4 | -6 | 1 | 2 | 17 | . | .
CC(=O)NCCC(=O)Nc1cccc(S(=O)(=O)N(C)c2ccccc2)c1 | -2 | 56* | 0 | 3 | 0 | 3 | 1
Cc1cc(C)c2c(c1)CC(C)(C)CC2=O | -1 | 2 | 0 | 7 | -1 | . | .
CN(CC(=O)Nc1cccc(F)c1)C(=O)c1ccc(N2C(=O)c3ccccc3C2=O)cc1 | -3 | 21 | 1 | -2 | -11 | . | .
O=C(/C=C/c1cccc([N+](=O)[O-])c1)c1cccs1 | -2 | 2 | 1 | -10 | -12 | . | .
COc1ccc(CNC(=O)c2cn(Cc3ccc(S(=O)(=O)N(C)C)cc3)c(=O)s2)cc1 | -4 | 3 | 0 | . | -2 | . | .
CCCS(=O)(=O)NC(=O)C1(C)CCCN(C(=O)c2nc3ccccc3s2)C1 (stereo unspecified) | 1 | 1 | -1 | . | 6 | . | .
COC(=O)c1sc(N2C(=O)c3oc4ccccc4c(=O)c3C2c2cccs2)nc1C (stereo unspecified) | -3 | 60* | -2 | 1 | -11 | 2 | -3
Cc1cc(C)c2nc(-c3ccccc3)ccc2c1 | -2 | 5 | 2 | . | -3 | . | .
O=c1oc2c3c4c(cc2s1)CCCN4CCC3 | 3 | 85* | 67* | 3 | 9 | -3 | -2
Cc1ccc(-c2nn(-c3ccccc3)cc2C=C2SC(=S)N(CCS(=O)(=O)O)C2=O)cc1 | 5 | 76* | 82* | . | 72* | 107* | -14 | DNMT1 interf DR=>99
O=C(CSCc1ccccc1Br)NC1CC1 | 2 | 81* | -1 | -5 | 1 | 0 | 1
COc1ccc2nc(C)cc(Nc3ccc(N4CCN(C)CC4)cc3)c2c1 | -2 | 70* | 14 | -17 | -10 | 33* | -5 | DNMT1 interf DR=>99
CN(C)c1ccc(NC(=S)NC(=O)/C=C/c2ccc(Cl)cc2)cc1 | 2 | 17 | 0 | -2 | -4 | . | .
O=C(O)c1cc(NC(=O)c2cccc(N3C(=O)c4ccccc4C3=O)c2)cc(C(=O)O)c1 | -1 | 1 | -2 | -7 | -5 | . | .
CN(C)CC1CCC/C(=C\c2ccc(OC(=O)/C=C/c3ccc(Cl)c(Cl)c3)cc2)C1=O (stereo unspecified) | -1 | 50* | 2 | 1 | 19 | 4 | 0
CSc1cccc(NC(=O)CCc2ccccc2)c1 | 7 | 4 | 0 | -10 | 4 | . | .
COc1ccccc1CCc1nnc(N)s1 | 3 | 81* | -2 | 1 | 5 | 1 | 2
O=C(O)c1cc(O)c2c(c1)C(=O)c1cc(O)cc(O)c1C2=O | 9 | 81* | 4 | 64* | 20 | 16 | -2
N#CC(=C1C=C(Br)C(=NO)C=C1Cl)c1cccc2ccccc12 | 2 | -23 | -1 | . | 4 | . | .
COc1cc2nc(CN3CCN(S(=O)(=O)c4cc(C)ccc4C)CC3)[nH]c(=O)c2cc1OC | -3 | 92* | 0 | -7 | 2 | 3 | 1
SMILES | STEP block | DNMT1 block | LMPTP block | Scp-1 inhibitor | SUMO1 PPI mod | DNMT1 confirm | DNMT1 interf | others
CCNC(=O)C1(C)CCN(C(=O)c2ccc(N(C)C)cc2)C1 (stereo unspecified) | -1 | 5 | 0 | . | 2 | . | .
C=C1C(=O)OC2C1CCC(C)=C1C(=O)C3OC3(C)C12 (stereo unspecified) | -2 | 72* | -1 | 4 | 4 | 8 | 7
C/C(CC(=O)Nc1ccccc1C#N)=N\NC(=O)c1ccncc1 | -2 | 82* | -1 | -7 | 3 | 3 | 2
O=C(Nc1ccc(Cc2ccc(NC(=O)Nc3cccnc3)cc2)cc1)Nc1cccnc1 | 1 | 51* | 16 | . | 15 | -1 | 0
CCc1ccc(C(=O)NNC(=O)c2ccc(OCC(=O)N3CCOCC3)c(OC)c2)cc1 | 0 | 3 | -2 | -6 | 4 | . | .
Cc1ccc(C)c(N2N=C(C(=O)OCc3nnc(-c4ccccc4Br)o3)CCC2=O)c1 | -2 | 0 | 0 | . | -1 | . | .
Cc1cc2c(c(=O)n1Cc1cccnc1)C(Cc1ccccc1)C(C#N)=C(N)O2 (stereo unspecified) | 2 | 56* | 2 | 1 | -6 | -1 | 3
O=C(COC(=O)c1ccc(Br)o1)NCc1ccc(Cl)cc1 | 1 | 12 | 1 | -10 | 3 | . | .
O=C(Nc1ccc(N2CCCC2)cc1)c1cccc(-c2cc3ccccc3oc2=O)c1 | 9 | 76* | 23 | -3 | -2 | -1 | 4
O=C1CC(c2ccc(O)cc2)Oc2cc(O)cc(O)c21 (stereo unspecified) | -2 | 2 | 0 | -11 | 4 | . | .
O=C(O)COc1ccc2nsnc2c1Cl | 3 | -4 | 0 | 0 | 0 | . | .
COc1ccc(C(=O)OCC(=O)Nc2ncc([N+](=O)[O-])s2)cc1OC | 17 | 99* | 23 | 51* | 28 | 86* | -4 | DNMT1 interf DR=>99
CC(=O)N1C(=O)c2cccc3cccc(c23)C(=O)N1C(C)=O | . | . | . | 1 | . | . | .
COc1ccc(/C=C(\C#N)C(=O)Nc2cc(C)c(Cl)cc2OC)cc1O | 6 | 70* | 8 | -7 | 5 | 5 | -2
Cc1ccc(S(=O)(=O)N2[C@@H](c3ccc(Cl)cc3)C(C(=O)O)=CC[C@H]2c2ccc(Cl)cc2)cc1 | 4 | 4 | 0 | -6 | 7 | . | .
O=C(NN1CCOCC1)c1c(-c2ccccc2)sc2ccccc12 | -1 | 9 | -2 | -3 | 5 | . | .

From PubChem BioAssay
